High-throughput results deposited in PubChem BioAssay by several laboratories.
An excerpt weighted towards active compounds, which were near 2% of everything screened.
Dynein cargo inh: blocks dynein driven cargo transport along microtubules. z-score, hits read low. 220,000 compounds, 0.47% hits. 3617.4 mouse cells, GR-EGFP nuclear translocation imaging; test concentration mostly 20 µM; stimulated with dexamethasone, 1 µM; hits give low values. AID 1381;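 active = plate z-score of nuclear minus cytoplasmic receptor signal below a set negative limit, without overly bright fluorescence or cell loss, cut at about -3.5 in these data, passing the limit was not always enough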;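 note: z-score of nuclear minus cytoplasmic ring GR-EGFP intensity difference per well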
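medium = tetracycline-free induction medium containing charcoal-stripped FBS | probe or stimulus = dexamethasone, 1.0 µM final | timing = 48 h induction, then 1 h compound, then 30 min agonist, 37 °C | detection = automated 10x imaging of fixed Hoechst-stained cells | read-out basis = nuclear versus cytoplasmic GR-EGFP signal, averaged per well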
Autophagy mod: autophagy modulation, high-content screen | 190,000 compounds, 0.98% hits | AID 463193 | calls only at 10 µM (by protocol) | MEF GFP-LC3 puncta imaging; test concentration mostly 10 µM;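 active = percentage of spot-positive cells more than 3 SD above its plate mean, without a fluorescence outlier flag or 80% toxicity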;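 note: spot-positive cell cutoff set from DMSO-treated cells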
Ins promoter up: MIN6 insulin promoter up-regulation; z-score at 5 µM; AID 1625; MIN6 insulin promoter-GFP reporter, high-content imaging; hits give high values; 190,000 compounds, 0.3% hits;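 active = z-score above 3 at 5 µM with at least 500 cells counted in the well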
INS promoter inh: TRM-6 insulin promoter activity inhibition. TRM-6 cells, insulin promoter-eGFP reporter, imaging; reporter expression induced with tamoxifen. inhibition, % at 2 µM. 130,000 compounds, 0.9% hits. AID 1273;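 active = inhibition above the mean plus 3 SD, with well images judged a real hit on visual review, cut at about 60% in these data, passing the limit was not always enough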
HSV augment: HSV replication enhancement; HSV replication augmentation in cells, fold increase; maximum fold increase; 220,000 compounds, 0.005% hits; AID 1956; in the data active = maximum fold increase above about 1.5; tested in PC3 cells
Furin inhibitor: human furin inhibition | P09958 | purified furin, fluorogenic substrate cleavage | inhibition, % at 20 µM or 30 µM | 220,000 compounds, 0.061% hits | AID 463115; in the data active = inhibition above about 25%
Target sequence (P09958 108-714 limits assumed): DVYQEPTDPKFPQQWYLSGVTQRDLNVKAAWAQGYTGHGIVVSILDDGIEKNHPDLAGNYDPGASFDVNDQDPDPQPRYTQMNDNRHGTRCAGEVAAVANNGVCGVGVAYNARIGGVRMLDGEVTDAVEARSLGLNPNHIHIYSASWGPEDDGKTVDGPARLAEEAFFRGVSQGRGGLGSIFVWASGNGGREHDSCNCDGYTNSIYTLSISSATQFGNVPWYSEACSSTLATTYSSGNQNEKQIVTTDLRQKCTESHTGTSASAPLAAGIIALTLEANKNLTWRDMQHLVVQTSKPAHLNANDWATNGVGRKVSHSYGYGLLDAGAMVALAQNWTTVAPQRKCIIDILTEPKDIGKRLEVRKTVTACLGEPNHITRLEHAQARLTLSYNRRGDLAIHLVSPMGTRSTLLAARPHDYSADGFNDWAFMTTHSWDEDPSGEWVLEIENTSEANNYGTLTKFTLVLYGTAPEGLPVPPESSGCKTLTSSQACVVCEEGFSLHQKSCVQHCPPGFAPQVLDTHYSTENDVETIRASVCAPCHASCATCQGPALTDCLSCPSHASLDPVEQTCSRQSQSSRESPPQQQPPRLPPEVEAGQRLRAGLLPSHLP
Numbers without * were called inactive; i = inactive; ? = inconclusive; . = no result shown; + = active, no number.

SMILES	Dynein cargo inh	Autophagy mod	Ins promoter up	INS promoter inh	HSV augment	Furin inhibitor
COc1ccc(/C=C2\CCn3c2nc2cc(C(=O)O)ccc2c3=O)cc1OC	2.2	.	0.26	.	i	3
COc1cc(C2C(C#N)=C(N)Oc3cc(O)ccc32)cc(OC)c1OC (stereo not given)	-0.84	+	.	-47	i	-17
O=C(CCCN1C(=O)c2ccccc2C1=O)Nc1nncs1	-1	i	-1.5	-43	i	-21
COc1ccc(OCC(O)CNC(=O)c2sccc2Cl)cc1 (stereo not given)	-0.93	.	-0.78	.	i	-22
CC(C)N1CCc2c(sc(NC(=O)c3ccc(S(=O)(=O)N4CCc5ccccc54)cc3)c2C(N)=O)C1	-2.4	+	.	.	i	-7
COc1ccc(Cn2c(SCc3cc(C)ccc3C)nc3cc(OC)c(OC)cc3c2=N)cc1	1.5	+	-0.8	3	i	-2
CC1(C)Cc2cccc(C(=O)Nc3ccc(F)cc3F)c2O1	-0.18	.	-0.18	.	i	-13
COc1cccc(N=c2oc3ccccc3cc2-c2nc3ccccc3[nH]2)c1	0.17	i	0.02	83*	i	8
CCN(CC)S(=O)(=O)c1ccc(OCC(=O)NC2CCS(=O)(=O)C2)c([N+](=O)[O-])c1 (stereo not given)	0.54	i	0.22	.	i	-13
COc1ccc(NS(=O)(=O)c2cc([N+](=O)[O-])ccc2N/N=C\c2c(C)[nH]c3ccccc23)cc1	-0.18	+	.	.	?	3
CCc1ccc(N2C(=O)/C(=C/c3cccs3)N(CC(=O)OC)C2=S)cc1	-0.11	+	.	-22	i	-13
COCCNC(=S)N/N=C(\C)c1ccc2cc(OC)ccc2c1	1.4	i	3.4*	-7	i	-4
COC(=O)C1=CN(Cc2cccs2)C=C(C(=O)OC)C1c1cccc(O)c1	-0.58	i	-0.3	.	i	-66
O=C(CCN1C(=O)c2ccccc2C1=O)N(CCO)Cc1ccccc1	2.9	i	0.93	5	.	27*
FC(F)(F)c1ccc2c(c1)[nH]c(=S)n2C1CC1	0.043	i	.	0	i	-9
O=C(CSc1ccncc1)Nc1ccc(S(=O)(=O)Nc2nccs2)cc1	0.87	i	0.58	.	i	-32
CCN(CC)c1ccc(/C=N/NC(=O)c2cccc(S(=O)(=O)Nc3ccccc3OC)c2)c(O)c1	0.8	+	?	56	i	-5
Cc1ccc(-n2c(=O)cc(N3CC(C)CC(C)C3)[nH]c2=O)cc1 (stereo not given)	-1.1	i	-0.03	73*	i	-13
Cc1c(C=O)c2ccccc2n1CC(=O)NC(C)c1ccccc1 (stereo not given)	0.52	i	.	.	i	-16
O=C(N/N=C/c1cc(Cl)cc([N+](=O)[O-])c1O)c1ccccc1NS(=O)(=O)c1cccs1	-0.49	.	0.11	.	i	-24
Cc1nc2ccccc2nc1N1CCCCC1	-0.089	i	0.2	.	i	-20
Cc1ccc2nc(NCc3ccccc3)[nH]c2c1	0.43	+	-1.6	.	i	-5
NC(=O)NC(=O)COC(=O)c1ccc2c(c1)C(=O)N(Cc1ccccc1)C2=O	1.8	.	-0.19	.	i	-21
O=C(C1CCC(CNc2nc(=S)[nH]c3ccccc23)CC1)N1CCN(c2ccc(F)cc2)CC1 (stereo not given)	0.042	i	-0.21	-8	i	-6
Cc1ccc(C(C[N+](=O)[O-])c2c(-c3ccccc3O)[nH][nH]c2=O)cc1 (stereo not given)	-2.1	i	-0.16	.	i	-7
SMILES	Dynein cargo inh	Autophagy mod	Ins promoter up	INS promoter inh	HSV augment	Furin inhibitor
O=C(NC(=S)Nc1ccc(S(=O)(=O)Nc2nccs2)cc1)c1cccc(F)c1	0.1	i	0.46	74*	i	-18
Cc1[nH]nc2c1C(c1ccsc1C)C(C#N)=C(N)O2 (stereo not given)	-0.083	i	-0.56	-6	i	-19
CCn1cc(NC(=O)CCl)c(C)n1	0.95	i	.	30	i	-18
CCSc1nccc(-c2nn(-c3ccc(C)cc3)ccc2=O)n1	1.6	+	-0.29	.	i	-22
CC(C)n1cc(/C=C2/NC(=O)N(c3cccc(Cl)c3)C2=O)c2ccccc21	-0.97	+	0.07	-66	i	-12
COC(=O)c1ccccc1NC(=O)CC(NCc1ccccc1)C(=O)O (stereo not given)	0.1	i	.	10	i	-2
CCOc1cc(/C=N/NC(N)=O)cc(Br)c1OCC(=O)Nc1ccccc1C	0.15	i	.	31	i	-2
COc1ccc2c(c1)N(C)/C(=C1/SC(=NCc3ccccc3)N(c3ccccc3)C1=O)S2	-0.13	+	-0.78	-34	i	-14
COc1cc(NC(=O)c2ccc(F)cc2)c(OC)cc1NC(=O)CN1CCOCC1	1.7	+	.	33	i	-20
COc1ccccc1CNC(=O)c1cccc2c1C(=O)N(Cc1cccnc1)C2	-0.74	i	.	.	i	-30
Cc1ccc(Cl)c(NC(=O)COC(=O)c2ccccc2C(=O)c2ccc(Cl)c([N+](=O)[O-])c2)c1Cl	-1.2	+	-0.15	-53	i	-13
CN(C)/N=C/C=C1\CCC/C(=C\c2ccc(F)c(F)c2)C1=O	-3	+	-0.45	.	i	-26
COC(=O)C1=C(C)NC(=O)CC1c1ccccc1 (stereo not given)	0.59	i	0.55	16	i	-14
Cn1c(NNC(=O)C2CCCCC2)cc(=O)n(C)c1=O	0.55	+	-0.12	.	i	-10
CC(=O)Nc1ccc(C(=O)Cn2c3[n+](c4c(F)c(F)ccc42)CCCCC3)cc1	-0.32	i	-0.1	.	i	-43
CCOC(=O)c1[nH]c2ccccc2c1NC(=S)Nc1cc(C)ccc1C	0.47	i	0.35	76*	.	-14
Cc1ccc(CN2CCN(c3ccccn3)CC2)s1	-0.032	i	-0.23	72*	i	-23
O=C(COc1ccccc1)c1cn(CC(=O)N2CCCC2)c2ccccc12	1.2	i	0.32	.	i	-4
CCOc1ccc2nc(N3C(=O)/C(=C/c4ccccc4)NC3=S)sc2c1	-0.43	+	-0.58	.	i	6
COc1cc(NC(=O)c2ccccc2Cl)ccc1NC(=O)c1cccs1	1.5	i	0.03	-27	i	-6
COc1ccc(-c2ccc(/C=N/NC(=O)c3cccnc3)o2)c([N+](=O)[O-])c1	-2.4	+	2.3	-116	i	-6
O=C(O)CCCN1C(=O)/C(=C\c2ccco2)SC1=S	-0.41	i	-0.5	.	i	-19
COc1ccc(-c2c(C)n([O-])c3c([n+]2=O)CCCC3)cc1OC	-0.25	+	0.83	0	i	-23
CC(C)COc1ccc(C(=O)N2C(=O)c3ccc(N)cc3C2=O)cc1	0.55	.	-0.29	.	i	-20
Cc1ccc(NC(=O)CN2C(=O)N/C(=C/c3ccc(C)o3)C2=O)cc1	-1	i	0.03	-10	i	-14
COC(=O)c1ccc(NC(=O)Nc2cccc(F)c2)cc1	0.26	i	0.5	.	i	-27
CCN1CCS/C1=C\C=C\C1=[N+](CC)CCS1	0.47	i	?	.	i	43*
O=C(O)CCCN1C(=O)NC2NC(=O)NC21 (stereo not given)	-0.9	+	0.47	38	i	-20
